pEC50, pIC50: −log10 of the molar value. Active and inactive are the calls of the source. The calls are words filed in the database; no cut-off is given here.
Tests used:
[1] = Antioxidant activity assessed as DPPH free radical scavenging activity incubated for 30 mins by ELISA method; type: physicochemical; details: 0.5 h; read-out: ED50 (the source's name)
Outline: (§1)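 Sample (120 μL, 10−100 μg/mL) mixed with 30 μL of 0.75 mM DPPH in methanol, shaken in the dark at room temperature for 30 min, absorbance read at 517 nm on a plate reader. Methanol negative control, α-tocopherol (10−40 μg/mL) positive control. ED50 taken as concentration scavenging 50% of DPPH radicals.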

[2] = Antioxidant activity assessed as DPPH free radical scavenging activity at 100 ug/ml incubated for 30 mins by ELISA method; type: physicochemical; details: 0.5 h; outline: as §1
RAW264.7 [3] = assay: Anti-inflammatory activity in mouse RAW264.7 cells assessed as inhibition of LPS-induced nitric oxide production at 20 ug/ml incubated for 24 hrs by Griess reagent based assay; type: functional, cell-based
Outline: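 RAW 264.7 macrophages grown in DMEM with 5% heat-inactivated fetal calf serum at 37 °C, 5% CO2. Cells seeded at 2 × 10^5/well, treated with compound (DMSO stock diluted in PBS) together with LPS 1000 ng/mL for 24 h. Medium nitrite read with Griess reagent at 550 nm against NaNO2 standard curve; LPS-only NO set as 100%; triplicate; quercetin positive control.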

RAW264.7 [4] = assay: Anti-inflammatory activity in mouse RAW264.7 cells assessed as inhibition of LPS-induced nitric oxide production incubated for 24 hrs by Griess reagent based assay; type: functional, cell-based; details: RAW264.7, 24 h
Outline: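 RAW 264.7 macrophages grown in DMEM with 5% heat-inactivated FCS at 37 °C, 5% CO2; plated at 2 × 10^5 cells/well and stimulated with LPS (1000 ng/mL) concurrently with test agents (DMSO stocks diluted in PBS) for 24 h. Nitrite in medium measured with Griess reagent at 550 nm against NaNO2 standard curve; LPS-only set as 100%; triplicates; IC50 reported.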

Compound | pEC50 [1] | Activity [2] | inhibition (RAW264.7 [3]) | pIC50 (RAW264.7 [4])
Cc1c(C)c2c(c(C)c1O)CCC(C)(CCCC(C)CCCC(C)CCCC(C)C)O2 (racemic) [alpha-TOCHOPHEROL] | 4.56 | – | – | –
O=C(/C=C/c1ccc(O)cc1)OC[C@H]1OC(O)[C@H](O)[C@@H](O)[C@@H]1O (some centres undefined) | – | 5% | inactive | –
O=C(/C=C/c1ccc(O)cc1)OC[C@H]1O[C@@H](Oc2cc(/C=C/C(=O)O[C@@H]3O[C@H](CO)[C@@H](O)[C@H](O)[C@H]3O)ccc2O)[C@H](O)[C@@H](O)[C@@H]1O | – | 32.2% | inactive | –
O=C(/C=C/c1ccc(O)c(O)c1)OC[C@H]1O[C@@H](Oc2cc(/C=C/c3ccc(O)c(O)c3)oc(=O)c2)[C@H](O)[C@@H](O)[C@@H]1O | 4.89 | 99% | – | 4.83
O=C(/C=C/c1ccc(O)c(O)c1)OC[C@H]1OC(O)[C@H](O)[C@@H](O)[C@@H]1O (some centres undefined) | – | 9.8% | inactive | –
O=c1c(O)c(-c2ccc(O)c(O)c2)oc2cc(O)cc(O)c12 [QUERCETIN] | – | – | – | 5.74
O=C(/C=C/c1ccc(O[C@@H]2O[C@H](COC(=O)/C=C/c3ccc(O)c(O)c3)[C@@H](O)[C@H](O)[C@H]2O)c(O)c1)OC[C@H]1O[C@@H](Oc2cc(/C=C/c3ccc(O)c(O)c3)oc(=O)c2)[C@H](O)[C@@H](O)[C@@H]1O | 4.77 | 98.8% | inactive | –
O=C(/C=C/c1ccc(O)c(O)c1)O[C@@H]1O[C@H](CO)[C@@H](O)[C@H](O)[C@H]1O | 4.54 | 99.3% | inactive | –
COc1cc(/C=C/C(=O)OC[C@H]2O[C@@H](Oc3ccc(/C=C/C(=O)O[C@@H]4O[C@H](CO)[C@@H](O)[C@H](O)[C@H]4O)cc3O)[C@H](O)[C@@H](O)[C@@H]2O)ccc1O | 4.06 | 74.8% | inactive | –
O=C(/C=C/c1ccc(O)cc1)OC[C@H]1O[C@@H](Oc2ccc(/C=C/C(=O)O[C@@H]3O[C@H](CO)[C@@H](O)[C@H](O)[C@H]3O)cc2O)[C@H](O)[C@@H](O)[C@@H]1O | – | 7.8% | inactive | –
O=C(/C=C/c1ccc(O)c(O)c1)OC[C@H]1O[C@@H](Oc2ccc(/C=C/C(=O)O[C@@H]3O[C@H](CO)[C@@H](O)[C@H](O)[C@H]3O)cc2)[C@H](O)[C@@H](O)[C@@H]1O | 4.33 | 99.7% | inactive | –
O=C(/C=C/c1ccc(O)c(O)c1)OC[C@H]1O[C@@H](Oc2ccc(/C=C/C(=O)O[C@@H]3O[C@H](CO)[C@@H](O)[C@H](O)[C@H]3O)cc2O)[C@H](O)[C@@H](O)[C@@H]1O | 4.88 | 99.8% | inactive | –
O=C(/C=C/c1ccc(O)c(O)c1)OC[C@H]1O[C@@H](Oc2cc(/C=C/C(=O)O[C@@H]3O[C@H](CO)[C@@H](O)[C@H](O)[C@H]3O)ccc2O)[C@H](O)[C@@H](O)[C@@H]1O | 4.40 | 99.4% | inactive | –
O=C(O)/C=C/c1ccc(O[C@@H]2O[C@H](CO)[C@@H](O)[C@H](O)[C@H]2O)c(O)c1 | 3.76 | 91.2% | inactive | –
